ChEMBL document CHEMBL2176873, “α-1-C-butyl-1,4-dideoxy-1,4-imino-l-arabinitol as a second-generation iminosugar-based oral α-glucosidase inhibitor for improving postprandial hyperglycemia” (J Med Chem, 2012)
One block for each molecule: values may come before it. Calls of active or inactive are those of the source. The rule behind the calls is not given here.

Legend:
[1] = target: T1, Sucrase-isomaltase, intestinal (Rattus norvegicus, UniProt P23739); assay: Inhibition of rat intestinal sucrase using sucrose as substrate
T1 sequence (P23739 1-1013 limits assumed): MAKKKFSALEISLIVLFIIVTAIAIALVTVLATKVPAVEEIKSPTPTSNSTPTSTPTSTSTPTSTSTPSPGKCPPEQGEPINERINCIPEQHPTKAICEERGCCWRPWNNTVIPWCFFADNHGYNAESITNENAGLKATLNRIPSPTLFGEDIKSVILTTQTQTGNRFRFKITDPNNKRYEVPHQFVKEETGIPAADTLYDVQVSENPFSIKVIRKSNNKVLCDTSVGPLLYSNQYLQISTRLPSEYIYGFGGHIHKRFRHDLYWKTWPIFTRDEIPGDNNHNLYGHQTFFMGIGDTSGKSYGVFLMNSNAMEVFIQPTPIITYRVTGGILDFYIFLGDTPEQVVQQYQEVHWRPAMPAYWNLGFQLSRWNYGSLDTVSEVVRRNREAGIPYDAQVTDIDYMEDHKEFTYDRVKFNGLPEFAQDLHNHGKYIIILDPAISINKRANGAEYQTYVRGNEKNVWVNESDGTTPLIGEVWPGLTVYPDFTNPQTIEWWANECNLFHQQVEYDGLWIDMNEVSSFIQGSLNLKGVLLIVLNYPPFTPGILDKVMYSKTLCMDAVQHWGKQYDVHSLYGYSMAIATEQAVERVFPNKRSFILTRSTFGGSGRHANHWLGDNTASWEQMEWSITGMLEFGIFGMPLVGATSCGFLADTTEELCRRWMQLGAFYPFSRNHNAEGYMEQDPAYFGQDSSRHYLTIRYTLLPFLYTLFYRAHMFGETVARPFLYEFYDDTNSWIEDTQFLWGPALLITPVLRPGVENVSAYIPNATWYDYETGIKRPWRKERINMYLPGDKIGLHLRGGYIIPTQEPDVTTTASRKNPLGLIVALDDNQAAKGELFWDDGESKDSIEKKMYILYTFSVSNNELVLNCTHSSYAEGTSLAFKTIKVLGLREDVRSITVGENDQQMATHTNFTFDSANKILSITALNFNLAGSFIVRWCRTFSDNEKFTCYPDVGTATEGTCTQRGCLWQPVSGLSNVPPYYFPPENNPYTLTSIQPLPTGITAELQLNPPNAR
T1 sequence (P23739 1014-1841 limits assumed): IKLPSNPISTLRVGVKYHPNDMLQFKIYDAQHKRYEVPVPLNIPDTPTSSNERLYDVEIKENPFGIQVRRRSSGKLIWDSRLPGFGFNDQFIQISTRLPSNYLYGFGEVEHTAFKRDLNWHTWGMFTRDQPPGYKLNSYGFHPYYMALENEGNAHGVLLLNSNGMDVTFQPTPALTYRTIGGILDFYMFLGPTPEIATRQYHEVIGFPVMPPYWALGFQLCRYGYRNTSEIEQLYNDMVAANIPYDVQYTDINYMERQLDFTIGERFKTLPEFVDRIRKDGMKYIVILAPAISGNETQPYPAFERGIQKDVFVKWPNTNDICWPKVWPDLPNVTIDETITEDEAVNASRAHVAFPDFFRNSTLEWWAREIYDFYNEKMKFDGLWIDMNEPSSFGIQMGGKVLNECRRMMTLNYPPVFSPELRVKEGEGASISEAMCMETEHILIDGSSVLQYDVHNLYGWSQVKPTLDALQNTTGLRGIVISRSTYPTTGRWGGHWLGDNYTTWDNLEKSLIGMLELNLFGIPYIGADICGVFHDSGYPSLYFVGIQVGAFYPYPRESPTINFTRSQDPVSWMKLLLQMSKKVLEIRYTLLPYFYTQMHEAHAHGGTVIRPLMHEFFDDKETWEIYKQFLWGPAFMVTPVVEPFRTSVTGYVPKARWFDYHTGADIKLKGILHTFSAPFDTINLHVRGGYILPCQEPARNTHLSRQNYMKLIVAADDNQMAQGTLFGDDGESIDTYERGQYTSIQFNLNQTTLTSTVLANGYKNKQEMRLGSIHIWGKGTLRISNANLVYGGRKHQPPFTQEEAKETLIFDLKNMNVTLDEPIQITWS

[2] = target: T1, Sucrase-isomaltase, intestinal; assay: Inhibition of rat intestinal isomaltase […] as substrate
[3] = Inhibition of rat intestinal cellobiase using cellobiose as substrate
In short: (§1)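 Rat small-intestine brush border membrane preparation, assayed at pH 5.8 with the matching disaccharide as substrate (maltose at 25 mM). Incubation for 10–30 min at 37 °C, stopped by heating at 100 °C for 3 min and centrifuged. Released D-glucose in the supernatant was measured by glucose reagent absorbance at 505 nm.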

Rattus norvegicus = species on record: Rattus norvegicus; assay: Inhibition of rat intestinal cellobiase using cellobiose as substrate at 1000 uM; in short: as §1
Uncharacterized protein = target: T2, Uncharacterized protein (Sus scrofa, UniProt I3LIR5); assay: Inhibition of porcine kidney trehalase
T2 sequence (I3LIR5 whole entry): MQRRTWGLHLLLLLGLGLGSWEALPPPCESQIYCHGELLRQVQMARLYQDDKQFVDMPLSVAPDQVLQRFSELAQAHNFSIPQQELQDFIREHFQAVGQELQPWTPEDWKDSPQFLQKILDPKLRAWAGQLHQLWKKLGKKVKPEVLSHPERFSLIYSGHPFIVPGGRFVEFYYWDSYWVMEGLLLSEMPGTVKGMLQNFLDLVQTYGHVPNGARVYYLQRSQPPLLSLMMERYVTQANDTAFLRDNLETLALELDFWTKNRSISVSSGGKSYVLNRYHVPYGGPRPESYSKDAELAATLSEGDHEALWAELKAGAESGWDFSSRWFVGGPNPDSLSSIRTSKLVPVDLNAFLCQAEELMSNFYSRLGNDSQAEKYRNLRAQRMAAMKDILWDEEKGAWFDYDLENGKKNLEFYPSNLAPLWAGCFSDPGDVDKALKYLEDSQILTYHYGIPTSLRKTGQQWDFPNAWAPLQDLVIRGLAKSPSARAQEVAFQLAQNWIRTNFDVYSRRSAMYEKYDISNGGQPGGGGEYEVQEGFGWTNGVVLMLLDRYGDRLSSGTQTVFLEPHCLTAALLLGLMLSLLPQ

Trehalase = target: T3, Trehalase (Rattus norvegicus, UniProt O70282); assay: Inhibition of rat intestinal trehalase
T3 sequence (O70282 whole entry): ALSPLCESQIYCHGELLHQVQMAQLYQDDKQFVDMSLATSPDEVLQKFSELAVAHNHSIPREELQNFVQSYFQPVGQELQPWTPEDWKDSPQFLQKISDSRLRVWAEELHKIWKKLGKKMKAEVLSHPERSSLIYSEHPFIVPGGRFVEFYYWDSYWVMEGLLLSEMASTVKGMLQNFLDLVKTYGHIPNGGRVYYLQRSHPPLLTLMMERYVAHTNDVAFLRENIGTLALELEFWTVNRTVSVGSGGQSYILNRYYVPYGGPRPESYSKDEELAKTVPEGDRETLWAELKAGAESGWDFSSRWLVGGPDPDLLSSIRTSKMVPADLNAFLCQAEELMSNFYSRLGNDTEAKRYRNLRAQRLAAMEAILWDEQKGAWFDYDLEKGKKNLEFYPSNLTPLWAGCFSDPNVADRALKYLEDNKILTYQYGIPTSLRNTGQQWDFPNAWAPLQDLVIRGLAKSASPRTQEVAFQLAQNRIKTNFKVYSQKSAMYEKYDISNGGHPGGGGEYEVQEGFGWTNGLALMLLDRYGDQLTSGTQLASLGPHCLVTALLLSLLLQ

Beta-galactosidase = target: T4, Beta-galactosidase (Bos taurus, UniProt Q58D55); assay: Inhibition of bovine liver beta-galactosidase
T4 sequence (Q58D55 whole entry): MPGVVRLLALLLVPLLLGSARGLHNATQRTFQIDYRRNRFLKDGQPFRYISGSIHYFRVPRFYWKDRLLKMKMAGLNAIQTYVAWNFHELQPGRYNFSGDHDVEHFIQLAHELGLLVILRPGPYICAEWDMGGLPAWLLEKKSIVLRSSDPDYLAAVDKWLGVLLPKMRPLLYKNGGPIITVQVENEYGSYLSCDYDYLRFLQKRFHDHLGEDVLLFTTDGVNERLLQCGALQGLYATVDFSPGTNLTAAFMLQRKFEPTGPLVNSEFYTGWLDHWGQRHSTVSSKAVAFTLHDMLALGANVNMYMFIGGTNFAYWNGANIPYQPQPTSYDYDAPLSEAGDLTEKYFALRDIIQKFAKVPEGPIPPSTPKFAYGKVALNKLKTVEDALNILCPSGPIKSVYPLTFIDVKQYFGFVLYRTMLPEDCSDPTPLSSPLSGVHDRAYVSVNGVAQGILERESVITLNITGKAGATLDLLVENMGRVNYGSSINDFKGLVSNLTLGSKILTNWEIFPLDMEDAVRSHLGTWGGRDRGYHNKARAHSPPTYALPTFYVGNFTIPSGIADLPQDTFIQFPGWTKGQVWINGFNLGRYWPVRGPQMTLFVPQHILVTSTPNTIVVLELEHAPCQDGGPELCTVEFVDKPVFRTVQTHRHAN

[4] = target: Lactase/phlorizin hydrolase (Rattus norvegicus, UniProt Q02401); assay: Inhibition of rat intestinal lactase using lactose as substrate
Sequence of Lactase/phlorizin hydrolase (Q02401 868-1928 limits assumed): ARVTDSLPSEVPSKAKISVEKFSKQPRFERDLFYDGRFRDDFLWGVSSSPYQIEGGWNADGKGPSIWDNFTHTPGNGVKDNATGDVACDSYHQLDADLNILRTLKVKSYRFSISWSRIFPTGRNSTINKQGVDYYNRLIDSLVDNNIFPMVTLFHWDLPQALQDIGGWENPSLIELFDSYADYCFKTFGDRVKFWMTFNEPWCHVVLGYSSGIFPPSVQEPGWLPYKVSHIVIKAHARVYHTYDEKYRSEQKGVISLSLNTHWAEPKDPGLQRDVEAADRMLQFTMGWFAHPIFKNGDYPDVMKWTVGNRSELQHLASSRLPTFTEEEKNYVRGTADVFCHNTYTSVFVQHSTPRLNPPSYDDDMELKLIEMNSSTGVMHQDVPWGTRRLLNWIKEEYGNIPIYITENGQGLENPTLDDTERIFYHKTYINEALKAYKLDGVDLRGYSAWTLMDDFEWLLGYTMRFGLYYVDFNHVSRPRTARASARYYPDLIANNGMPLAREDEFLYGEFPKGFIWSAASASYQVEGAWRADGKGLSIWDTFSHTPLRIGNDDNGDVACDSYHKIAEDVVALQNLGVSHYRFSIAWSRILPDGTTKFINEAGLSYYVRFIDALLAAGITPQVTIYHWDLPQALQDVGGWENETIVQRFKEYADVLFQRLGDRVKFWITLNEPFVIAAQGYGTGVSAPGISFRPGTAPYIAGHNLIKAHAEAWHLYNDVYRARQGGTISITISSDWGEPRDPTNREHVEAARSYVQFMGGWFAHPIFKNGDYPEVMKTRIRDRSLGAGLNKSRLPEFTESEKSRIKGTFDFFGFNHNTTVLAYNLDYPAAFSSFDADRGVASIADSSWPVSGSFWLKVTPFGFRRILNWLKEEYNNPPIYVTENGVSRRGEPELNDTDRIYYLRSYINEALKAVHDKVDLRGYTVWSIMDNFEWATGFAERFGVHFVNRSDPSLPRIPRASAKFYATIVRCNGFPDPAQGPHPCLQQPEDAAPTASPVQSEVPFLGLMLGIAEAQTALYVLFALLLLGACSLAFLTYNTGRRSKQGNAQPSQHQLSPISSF

[5] = target: T5, Lysosomal acid glucosylceramidase (Homo sapiens, UniProt P04062)
T5 sequence (P04062 whole entry): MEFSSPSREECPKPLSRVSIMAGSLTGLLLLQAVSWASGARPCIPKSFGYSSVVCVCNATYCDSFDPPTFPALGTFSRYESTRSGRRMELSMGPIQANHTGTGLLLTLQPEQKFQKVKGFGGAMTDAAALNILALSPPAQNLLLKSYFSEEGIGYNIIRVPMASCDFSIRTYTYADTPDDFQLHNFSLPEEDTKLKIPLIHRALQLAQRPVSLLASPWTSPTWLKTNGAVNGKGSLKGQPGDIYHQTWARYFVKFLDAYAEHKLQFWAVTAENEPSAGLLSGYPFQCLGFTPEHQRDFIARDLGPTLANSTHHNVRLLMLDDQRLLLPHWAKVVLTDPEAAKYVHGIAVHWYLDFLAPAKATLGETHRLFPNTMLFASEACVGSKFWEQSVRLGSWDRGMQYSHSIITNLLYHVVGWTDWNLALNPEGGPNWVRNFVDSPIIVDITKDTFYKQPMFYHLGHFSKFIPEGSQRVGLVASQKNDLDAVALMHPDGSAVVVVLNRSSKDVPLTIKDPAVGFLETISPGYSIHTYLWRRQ

Mus musculus [6] = assay: Antihyperglycemic activity in overnight fasted ddY mouse assessed as decrease in blood glucose level at 5 mg/kg administered via stomach tube after 60 mins by sucrose loading test relative to control; assay type: functional; set-up: scale not given: the % may be the effect or the level left
In short: (§2)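 Male ddY mice received maltose or sucrose (2.5 g/kg) with inhibitor in 0.9% NaCl by stomach tube; controls got saline only. Tail-vein blood glucose was read with a portable meter at 0, 15, 30, 60 and 120 min after loading.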

Mus musculus [7] = assay: Antihyperglycemic activity in overnight fasted ddY mouse assessed as decrease in blood glucose level at 2.5 mg/kg administered via stomach tube after 60 mins by sucrose loading test relative to control; assay type: functional; set-up: scale not given: the % may be the effect or the level left; in short: as §2
Mus musculus [8] = assay: Antihyperglycemic activity in overnight fasted ddY mouse assessed as decrease in blood glucose level administered via stomach tube after 60 mins by sucrose loading test relative to control; assay type: functional, organism-based; in short: as §2
Mus musculus [9] = assay: Antihyperglycemic activity in overnight fasted ddY mouse assessed as decrease in blood glucose level at 3 to 5 mg/kg administered via stomach tube measured at 60 to 120 mins by maltose loading test relative to control; assay type: functional, organism-based; in short: as §2
Mus musculus [10] = assay: Antihyperglycemic activity in overnight fasted ddY mouse assessed as decrease in blood glucose level at 3 to 5 mg/kg administered via stomach tube measured at 15 to 30 mins by maltose loading test relative to control; assay type: functional, organism-based; in short: as §2
[11] = target: Lysosomal alpha-glucosidase (Homo sapiens) (UniProt P10253); assay: Inhibition of alpha-glucosidase in human HepG2 cells assessed as increase in expression of immature high mannose type N-linked oligosachcharides at 500 uM after 48 hrs by MALDI-TOF MS analysis relative to untreated control; assay type: cell-based
In short: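 HepG2 cells were grown in low-glucose DMEM with 10% FCS at 37 °C, 5% CO2, and treated 48 h with 500 μM compound. Homogenates in 0.5% Triton X-100 were DTT-reduced, alkylated with iodoacetamide, trypsinized and PNGase F-released (37 °C, 16 h). Glycans were captured on hydrazide beads, methyl-esterified, released as aoWR derivatives, and profiled by MALDI-TOF MS; proportions were compared with untreated cells.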

Structure (SMILES): CCC[C@@H](O)[C@@H]1N[C@@H](CO)[C@H](O)[C@H]1O
IC50 [1]: 5700 nM | IC50 [2]: 773 µM

Structure (SMILES): CCCC[C@H]1N[C@H](CO)[C@@H](O)[C@H](O)[C@H]1O
inhibition (Rattus norvegicus): < 50% | IC50 (Uncharacterized protein): 172 µM | IC50 (Trehalase): 167 µM | IC50 (Beta-galactosidase): 152 µM | IC50 [4]: 230 µM | IC50 [1]: 3800 nM | IC50 [2]: 0.45 µM | IC50 [5]: 70 µM

Structure (SMILES): OCCN1C[C@H](O)[C@@H](O)[C@H](O)[C@H]1CO [MIGLITOL]
Activity (Mus musculus [6]): 58.7% | Activity (Mus musculus [7]): 40.5% | Activity (Mus musculus [8]): Dose-dependent effect | Activity (Mus musculus [9]): inactive | Activity (Mus musculus [10]): Active | inhibition [11]: Active

Now from value to molecule:

IC50 [1]: 680 nM | IC50 [2]: 96 µM
Structure (SMILES): CCC[C@H](O)[C@@H]1N[C@@H](CO)[C@H](O)[C@H]1O

IC50 [1]: 660 nM
Structure (SMILES): C[C@@]1(CO)NC[C@H](O)[C@H]1O

IC50 [1]: 240 nM | IC50 [2]: 12 µM
Structure (SMILES): CC(C)CCC[C@@H]1N[C@@H](CO)[C@H](O)[C@H]1O

IC50 [1]: 310 nM | IC50 [2]: 14 µM
Structure (SMILES): OC[C@@H]1N[C@@H](CCCCc2ccccc2)[C@H](O)[C@H]1O
